Hits are enriched below; roughly 4.1% of the tested compounds scored in any of these assays.
KCNK9 block = KCNK9 potassium channel inhibitors, primary screen, HEK293 cells, thallium flux; Potassium channel subfamily K member 9 (Homo sapiens), Q9NPC2; FluxOR thallium flux fluorescence; stronger effect = lower value; B-score at 10 µM; 1.2% of 310,000 active; AID 488922, 2010;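 active = ratio B-score over 3 SD below the library mean, with starting fluorescence within 5 SD of its mean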;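 note: negative B-score means less thallium flux so channel inhibition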
Target sequence (Q9NPC2 whole entry, looked up): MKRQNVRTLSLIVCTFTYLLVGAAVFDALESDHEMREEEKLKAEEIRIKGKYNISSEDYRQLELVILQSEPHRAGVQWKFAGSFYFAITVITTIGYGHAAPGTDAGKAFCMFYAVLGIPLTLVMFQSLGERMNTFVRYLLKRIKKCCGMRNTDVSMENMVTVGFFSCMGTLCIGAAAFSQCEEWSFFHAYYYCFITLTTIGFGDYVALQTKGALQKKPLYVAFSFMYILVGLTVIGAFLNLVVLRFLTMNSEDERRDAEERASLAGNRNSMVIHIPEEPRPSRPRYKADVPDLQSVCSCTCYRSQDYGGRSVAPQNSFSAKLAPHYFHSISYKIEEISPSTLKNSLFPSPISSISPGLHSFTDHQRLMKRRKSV
hERG protect = hERG rescue from dofetilide block, primary screen, cell-based, CHO-hERG, FluxOR thallium flux, dofetilide IC70 | dofetilide IC70 present | 0.51% of 310,000 active | activation (rescue from dofetilide block), less the hit threshold, % at 10 µM | AID 1511, 2009;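 active = activation above the mean of controls blocked by dofetilide plus 5 SD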;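 note: thallium influx through hERG after potassium depolarization seen as dye fluorescence rise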
KCNQ1 block = inhibitors of human KCNQ1 channel, primary screen, cell-based, thallium flux, high-throughput; Potassium voltage-gated channel subfamily KQT member 1 (Homo sapiens), P51787; CHO-K1 KCNQ1, FluxOR thallium flux fluorescence; stronger effect = higher value; B-score at 10 µM; 1.3% of 310,000 active;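 active = compounds whose thallium flux B-score, printed positive for inhibition, exceeds three library SD while starting fluorescence stays within three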;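 note: channel opened by potassium depolarization with thallium stimulus after 20 min compound exposure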
KCC2 mod = KCC2 cotransporter modulators, thallium flux, primary screen, cell-based, HEK293 KCC2, FluoZin-2 fluorescence, MLSMR. Solute carrier family 12 member 5 (Homo sapiens), Q9H2X9. KCC2 cells, thallium flux FluoZin-2 fluorescence. B-score of Tl+ flux slope (higher = more flux/activation; lower = inhibition) at 10 µM. 2.2% of 190,000 active;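 active = thallium flux slope and its plate-corrected score both differing from the plate sample mean at a set confidence after two filtering rounds, in either direction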;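 note: slope of fluorescence scaled to starting intensity during 10 to 20 s after thallium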
KCNK3 inh = human KCNK3 channel inhibitors, primary screen, CHO cells, FluxOR thallium flux, B-score. FluxOR fluorescence; stronger effect = lower value. B-score at 10 µM. 0.84% of 340,000 active;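 active = B-score under library mean minus 4 SD, starting fluorescence ratio at most library mean plus 5 SD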;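 note: more negative B-score means stronger inhibition of thallium flux through KCNK3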
KCNQ1 pot = potentiators or activators of KCNQ1 channel, primary screen, cell-based, thallium flux, high-throughput; Potassium voltage-gated channel subfamily KQT member 1 (Homo sapiens), P51787; CHO-K1 KCNQ1, thallium flux FluxOR fluorescence; stronger effect = higher value; B-score at 10 µM; 0.35% of 310,000 active;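 active = fluorescence ratio B-score, a plate-corrected score, at least three library SD, with initial intensity B-score within 5 SD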
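Medium – assay buffer, equal DMSO in all wells · Material – CHO-K1 cell line with stable KCNQ1 potassium channel expression · Signal – kinetic FluxOR thallium fluorescence, 10-s 1-Hz baseline, 110-s post-stimulus read · Compound – single concentration per compound, DMSO matched to controls · Schedule – 37 °C overnight plating, 90-min dark dye load, 20-min compound pretreatment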
Each line names hits and unclear results; the compound was inactive in the other large screens.

Cc1cc(C)n(/C(=C\N(C)C)C(=O)c2ccc(Cl)cc2)n1	hERG protect 5.6
CC(=O)NC12CC3CC(C1)CC(C(=O)Oc1ccc(N(C)S(=O)(=O)c4cc(C)ccc4C)cc1)(C3)C2	KCNQ1 block 6 (no result: KCC2 mod)
CCCCNC(=S)NC(=O)c1ccccc1Br	KCC2 mod 35
Cc1ccc(-n2cc(C(=O)c3cc(Cl)ccc3O)cc(C#N)c2=O)cc1	none
O=C1CCC[C@@H]2[C@@H](Cc3ccccc3)[C@H](N3CCN(c4ccccc4)CC3)C[C@@H]3CCN1[C@@H]32	none (no result: KCNK9 block, hERG protect, KCNQ1 block, KCC2 mod, KCNQ1 pot)
O=C(Cc1ccc2c(c1)OCCO2)Nc1cc(Cl)ccc1N1CCOCC1	none (no result: KCNK9 block, hERG protect, KCNQ1 block, KCC2 mod, KCNQ1 pot)
CCN1CCN(CCCNC(=O)c2ccc(/C=C3/Oc4ccccc4N(Cc4cccc(C)c4)C3=O)cc2)CC1	KCNQ1 block 7 (no result: KCC2 mod)
N#CCCN1CCN(C(=S)c2ccc(-c3cc(Cl)ccc3Cl)o2)CC1	KCNK9 block -7.8 (no result: KCC2 mod)
Cc1c(Cl)cccc1NC(=S)N1CCCN(Cc2ccccc2F)C1	none
O=C(c1ccc(=O)[nH]c1)N(Cc1cccs1)C1(C(=O)NC2CCCC2)CCCCC1	none
CC1CC(C)CN(C(=O)COC(=O)CNC(=O)C23CC4CC(CC(C4)C2)C3)C1 (centres undefined)	none (no result: KCC2 mod)
CC(C)(C)[C@@H]1COC(=O)[C@@H](Cc2ccc(F)cc2)C/C=C\C[C@H](CC(=O)N(CCO)Cc2ccccc2)C(=O)N1	none (no result: KCNK9 block, hERG protect, KCNQ1 block, KCC2 mod, KCNQ1 pot)
Cc1ccc(C(=O)N2[C@@H]3CN(C)C(=O)[C@@]2(C)[C@H]2C(=O)N(C)C(=O)[C@@H]32)cc1	none (no result: KCNK9 block, hERG protect, KCNQ1 block, KCC2 mod, KCNQ1 pot)
COc1ccc(CC(=O)Nc2cccc(/C(C)=N/NC(=O)C3(C)CC3(Br)Br)c2)cc1 (centres undefined)	none (no result: KCC2 mod)
CC(Oc1ccc(Cl)cc1Cl)C(=O)Nc1ccc2oc(-c3ccncc3)nc2c1 (centres undefined)	KCNK3 inh -10
O=C(O)CN1C(=O)c2cccc(Oc3ccc(Cl)cc3)c2C1=O	KCNK9 block -6.8
CC(C)C(=O)NC(=S)N(Cc1ccccc1)Cc1ccccc1	KCC2 mod 42
Cc1cccc(-n2ncc3c(N4CC(C)CC(C)C4)ncnc32)c1 (centres undefined)	KCNK9 block -7.1 (no result: KCC2 mod)
Nc1ncnc2c1ncn2[C@@H]1O[C@H](CNC(=O)[C@@H]2CCCN2S(=O)(=O)c2ccc(F)cc2)[C@@H](O)[C@H]1O	none (no result: KCNK9 block, hERG protect, KCNQ1 block, KCC2 mod, KCNQ1 pot)
Cc1ccc(CNCCCn2cnc(C(=O)Nc3ccc(C)c(C)c3)n2)o1	none (no result: KCNK9 block, hERG protect, KCNQ1 block, KCC2 mod, KCNQ1 pot)
CCCCN1C(=S)NC[C@@H]1c1ccccc1	none
O=C(COc1ccccc1Cl)N1CCc2ccccc21	none (no result: KCC2 mod)
Cc1cccc(-n2c(N)c(-c3nc4ccccc4n3C)c3nc4ccccc4nc32)c1	KCNK3 inh -8.8
COc1cccc(NC(=O)c2cncs2)c1	hERG protect 5.0, KCNQ1 pot 14 (no result: KCC2 mod)
C/C(=C/CCC(C)[C@H]1CC[C@@]2(C)C3=C(CC[C@]12C)[C@@]1(C)CCC(=O)C(C)(C)[C@@H]1CC3)C(=O)O (some centres undefined)	hERG protect 39, KCNQ1 pot 26
CCn1c(C)cc(O)c(C(=O)Nc2cccc(Cl)c2)c1=O	none (no result: KCC2 mod)
CC(C)CCNC(=O)Cn1c(=O)oc2cc(S(=O)(=O)N3CCc4ccccc43)ccc21	KCNK9 block -9.21
COC(=O)c1c(NC(=O)CCc2ccc(C)o2)sc(C)c1C	none
Oc1ccccc1CNc1ccc(Br)cn1	KCC2 mod 19.6
CCCCn1nc(C(=O)Nc2ccccc2N2CCCC2)c2ccccc2c1=O	KCNK3 inh -8.7 (no result: KCNK9 block, hERG protect, KCNQ1 block, KCC2 mod, KCNQ1 pot)
COC(=O)c1cnc(NNS(=O)(=O)c2ccc(Cl)cc2)nc1C(F)(F)F	none
O=C(NC(=S)Nc1ccccc1Cl)c1ccco1	hERG protect 11.9, KCNQ1 pot 14 (no result: KCC2 mod)
CC(C)(C)c1cnnn1-c1ccc(NC(=O)c2ccc(Br)o2)cc1	KCNK9 block -7.07
CCCCC(=O)c1ccc(OC(=O)c2ccc([N+](=O)[O-])cc2)cc1	none (no result: KCNK9 block, hERG protect, KCNQ1 block, KCC2 mod, KCNQ1 pot)

Assay outcomes from PubChem.
